From ChEMBL document CHEMBL2021913, “Synthesis and biological evaluation of some novel thiazole substituted benzotriazole derivatives” (2012)
Values after ≈ are worked out from the molar mass of the structure shown. Active and inactive are the calls of the source. No cut-off for these calls is given here.

Legend:
Format in all cases: functional
Bacillus subtilis [1] = assay: Antimicrobial activity against Bacillus subtilis 2250 at 35 degC after 18 to 24 hrs by NCCLS method based antimicrobial assay; conditions: for MBC: read-out: MBC99.9
Candida albicans [2] = assay: Antimicrobial activity against Candida albicans 3471 at 35 degC after 48 hrs by CLSI method based antimicrobial assay; conditions: Candida albicans, 3471, 48 h; for MFC: read-out: MFC99.9
Procedure, shortened: (§1)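 Broth microdilution following CLSI guidelines over 256 to 1 µg/mL. MIC90 is the lowest concentration completely inhibiting growth. For MFC, 0.1 mL from each tube spread on agar and CFU counted after 48 h at 35 °C; MFC is lowest concentration killing 99.9% of inoculum. MFC/MIC ratio calculated: […], ≤4 as fungicidal.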

Candida albicans [3] = assay: Ratio of MFC99.9 to MIC90 for Candida albicans 3471 at 35 degC after 48 hrs by CLSI method based antimicrobial assay; procedure, shortened: as §1
Pseudomonas aeruginosa [4] = assay: Antimicrobial activity against Pseudomonas aeruginosa 2036 at 128 ug/disc at 35 degC after 24 hrs by agar-well diffusion assay; conditions: for zone of inhibition at 128 µg/disc: Pseudomonas aeruginosa, 2036, 24 h, read-out: DIZ
Procedure, shortened: (§2)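 Agar-well diffusion: 24 h bacterial cultures adjusted to 0.5 McFarland (1.5 × 10⁸ CFU/mL) and mixed into molten Mueller-Hinton agar before pouring. 6 mm wells punched and each filled with 50 µL of compound stock or control. Plates incubated 35 °C for 24 h. Zone of growth inhibition diameter measured with vernier caliper.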

Aspergillus niger [5] = assay: Ratio of MFC99.9 to MIC90 for Aspergillus niger 545 at 35 degC after 48 hrs by CLSI method based antimicrobial assay; procedure, shortened: as §1
Aspergillus niger [6] = assay: Antimicrobial activity against Aspergillus niger 545 at 35 degC after 48 hrs by CLSI method based antimicrobial assay; conditions: Aspergillus niger, 545, 48 h; for MFC: read-out: MFC99.9; procedure, shortened: as §1
Staphylococcus aureus [7] = assay: Antimicrobial activity against Staphylococcus aureus 2079 at 35 degC after 18 to 24 hrs by NCCLS method based antimicrobial assay; conditions: for MBC: read-out: MBC99.9
Escherichia coli [8] = assay: Antimicrobial activity against Escherichia coli 2109 at 35 degC after 18 to 24 hrs by NCCLS method based antimicrobial assay; conditions: for MBC: read-out: MBC99.9
Staphylococcus aureus [9] = assay: Antimicrobial activity against Staphylococcus aureus 2079 at 128 ug/disc at 35 degC after 24 hrs by agar-well diffusion assay; conditions: for zone of inhibition at 128 µg/disc: Staphylococcus aureus, 2079, 24 h, read-out: DIZ; procedure, shortened: as §2
Aspergillus niger [10] = assay: Antimicrobial activity against Aspergillus niger 545 at 128 ug/disc at 37 degC after 24 to 72 hrs by agar-well diffusion assay; conditions: read-out: DIZ
Procedure, shortened: (§3)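 Potato dextrose agar base plates overlaid with seeded agar cooled to 40 °C and inoculated with spores from 10-day cultures, final 1 × 10⁶ spores/mL. Compounds dissolved in DMSO at 128 µg/mL and applied on 6 mm filter-paper discs placed on chilled seeded medium. Nystatin positive control, DMSO negative control. Incubation 24–72 h at 37 °C. Inhibition zone diameter read by vernier caliper.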

Pseudomonas aeruginosa [11] = assay: Antimicrobial activity against Pseudomonas aeruginosa 2036 at 35 degC after 18 to 24 hrs by NCCLS method based antimicrobial assay; conditions: for MBC: read-out: MBC99.9
Bacillus subtilis [12] = assay: Antimicrobial activity against Bacillus subtilis 2250 at 128 ug/disc at 35 degC after 24 hrs by agar-well diffusion assay; conditions: for zone of inhibition at 128 µg/disc: Bacillus subtilis, 2250, 24 h, read-out: DIZ; procedure, shortened: as §2
Candida albicans [13] = assay: Antimicrobial activity against Candida albicans 3471 at 128 ug/disc at 37 degC after 24 to 72 hrs by agar-well diffusion assay; conditions: read-out: DIZ; procedure, shortened: as §3
Escherichia coli [14] = assay: Antimicrobial activity against Escherichia coli 2109 at 128 ug/disc at 35 degC after 24 hrs by agar-well diffusion assay; conditions: for zone of inhibition at 128 µg/disc: Escherichia coli, 2109, 24 h, read-out: DIZ; procedure, shortened: as §2

SMILES	MIC (Bacillus subtilis [1])	MBC (Bacillus subtilis [1]) [µg/mL]	MIC (Candida albicans [2]) [µg/mL]	MFC (Candida albicans [2]) [µg/mL]	Ratio (Candida albicans [3])	Ratio (Aspergillus niger [5])	MIC (Aspergillus niger [6]) [µg/mL]	MFC (Aspergillus niger [6]) [µg/mL]	MIC (Staphylococcus aureus [7])	MBC (Staphylococcus aureus [7]) [µg/mL]	MIC (Escherichia coli [8])	zone of inhibition at 128 µg/disc (Staphylococcus aureus [9]) [mm]	zone of inhibition at 128 µg/disc (Aspergillus niger [10]) [mm]	MIC (Pseudomonas aeruginosa [11])	zone of inhibition at 128 µg/disc (Bacillus subtilis [12]) [mm]	zone of inhibition at 128 µg/disc (Candida albicans [13]) [mm]	diameter of the inhibition zone (DIZ) (Pseudomonas aeruginosa [4])	MBC99.9 (Escherichia coli [8])	MBC99.9 (Pseudomonas aeruginosa [11])	diameter of the inhibition zone (DIZ) (Escherichia coli [14])	further results
Fc1ccc(-c2csc(N/N=C(/Cn3nnc4ccccc43)c3ccc(Cl)cc3)n2)cc1	128 µg/mL (≈ 276 µM)	128 (≈ 276 µM)	16 (≈ 34.6 µM)	64 (≈ 138 µM)	4	2	16 (≈ 34.6 µM)	32 (≈ 69.1 µM)	64 µg/mL (≈ 138 µM)	32 (≈ 69.1 µM)	64 µg/mL (≈ 138 µM)	24.7	20.1	128 µg/mL (≈ 276 µM)	16.9	21.3					zone of inhibition at 128 µg/disc (Pseudomonas aeruginosa [4]): 14.3 mm; MBC (Escherichia coli [8]): 128 µg/mL (≈ 276 µM); MBC (Pseudomonas aeruginosa [11]): 256 µg/mL (≈ 553 µM); zone of inhibition at 128 µg/disc (Escherichia coli [14]): 17.6 mm
Fc1ccc(-c2csc(N/N=C(/Cn3nnc4ccccc43)c3cc(C(F)(F)F)cc(C(F)(F)F)c3)n2)cc1	inactive		32 (≈ 56.7 µM)	128 (≈ 227 µM)	4	2	32 (≈ 56.7 µM)	64 (≈ 113 µM)	32 µg/mL (≈ 56.7 µM)	64 (≈ 113 µM)	inactive	24.3	16.8	inactive		18.4	inactive	inactive	inactive	inactive	MBC99.9 (Bacillus subtilis [1]): inactive; diameter of the inhibition zone (DIZ) (Bacillus subtilis [12]): inactive
Fc1ccc(/C(Cn2nnc3ccccc32)=N\Nc2nc(-c3cc(C(F)(F)F)cc(C(F)(F)F)c3)cs2)cc1	32 µg/mL (≈ 56.7 µM)	64 (≈ 113 µM)	32 (≈ 56.7 µM)	64 (≈ 113 µM)	2	4	32 (≈ 56.7 µM)	128 (≈ 227 µM)	128 µg/mL (≈ 227 µM)	128 (≈ 227 µM)	inactive	19.2	17.5	inactive	24.1	17.4	inactive	inactive	inactive	inactive	
O=[N+]([O-])c1ccc(-c2csc(N/N=C(/Cn3nnc4ccccc43)c3ccc(F)cc3)n2)cc1	128 µg/mL (≈ 270 µM)	256 (≈ 541 µM)	32 (≈ 67.6 µM)	64 (≈ 135 µM)	2	4	32 (≈ 67.6 µM)	128 (≈ 270 µM)	inactive		inactive		16.2	inactive	14.9	18.7	inactive	inactive	inactive	inactive	MBC99.9 (Staphylococcus aureus [7]): inactive; diameter of the inhibition zone (DIZ) (Staphylococcus aureus [9]): inactive
Clc1ccc(/C(Cn2nnc3ccccc32)=N\Nc2nc(-c3ccc(Br)cc3)cs2)cc1	128 µg/mL (≈ 244 µM)	256 (≈ 489 µM)	32 (≈ 61.1 µM)	128 (≈ 244 µM)	4	1	64 (≈ 122 µM)	64 (≈ 122 µM)	inactive		inactive		15.2	inactive	13.8	18	inactive	inactive	inactive	inactive	MBC99.9 (Staphylococcus aureus [7]): inactive; diameter of the inhibition zone (DIZ) (Staphylococcus aureus [9]): inactive
Fc1ccc(/C(Cn2nnc3ccccc32)=N\Nc2nc(-c3ccc(F)cc3)cs2)cc1	64 µg/mL (≈ 143 µM)	128 (≈ 287 µM)	16 (≈ 35.8 µM)	32 (≈ 71.7 µM)	2	4	16 (≈ 35.8 µM)	64 (≈ 143 µM)	64 µg/mL (≈ 143 µM)	128 (≈ 287 µM)	128 µg/mL (≈ 287 µM)	20.1	19.1	128 µg/mL (≈ 287 µM)		21.1					zone of inhibition at 128 µg/disc (Pseudomonas aeruginosa [4]): 11.8 mm; MBC (Escherichia coli [8]): 128 µg/mL (≈ 287 µM); MBC (Pseudomonas aeruginosa [11]): 256 µg/mL (≈ 573 µM); zone of inhibition at 128 µg/disc (Escherichia coli [14]): 15 mm
O=[N+]([O-])c1ccc(/C(Cn2nnc3ccccc32)=N\Nc2nc(-c3cc(C(F)(F)F)cc(C(F)(F)F)c3)cs2)cc1	inactive		128 (≈ 216 µM)	256 (≈ 433 µM)	2	2	32 (≈ 54.1 µM)	64 (≈ 108 µM)	inactive		128 µg/mL (≈ 216 µM)		17.9	inactive		19	inactive		inactive		MBC99.9 (Bacillus subtilis [1]): inactive; MBC99.9 (Staphylococcus aureus [7]): inactive; MBC (Escherichia coli [8]): 256 µg/mL (≈ 433 µM); diameter of the inhibition zone (DIZ) (Staphylococcus aureus [9]): inactive; diameter of the inhibition zone (DIZ) (Bacillus subtilis [12]): inactive; zone of inhibition at 128 µg/disc (Escherichia coli [14]): 15 mm
Fc1ccc(/C(Cn2nnc3ccccc32)=N\Nc2nc(-c3ccc(Cl)cc3)cs2)cc1	inactive		16 (≈ 34.6 µM)	64 (≈ 138 µM)	4	1	16 (≈ 34.6 µM)	16 (≈ 34.6 µM)	32 µg/mL (≈ 69.1 µM)	32 (≈ 69.1 µM)	inactive	25.9	21.4	64 µg/mL (≈ 138 µM)		20.2		inactive			MBC99.9 (Bacillus subtilis [1]): inactive; zone of inhibition at 128 µg/disc (Pseudomonas aeruginosa [4]): 19.1 mm; MBC (Pseudomonas aeruginosa [11]): 64 µg/mL (≈ 138 µM); diameter of the inhibition zone (DIZ) (Bacillus subtilis [12]): inactive
